Results taken from ChEMBL document CHEMBL1123677, “Structure-activity studies of 5-[[4-(4,5-dihydro-2-oxazolyl) phenoxy]alkyl]-3-methylisoxazoles: inhibitors of picornavirus uncoating” (J Med Chem, 1987).
Converted amounts (≈) assume the structure as drawn. The source made the active and inactive calls. The rule behind the calls is not given here.

What was measured:
[1] = test system: rhinovirus A2; experiment: Antirhinovirus activity was assessed and the maximum testable concentration that causes no apparent effects on the cell monolayers was determined against HRV-2 virus in vitro.; assay type: functional, human rhinovirus type 2
[2] = test system: Human rhinovirus sp.; experiment: Mean of MIC's was determined for the five types of virus like HRV-2, HRV-1A,HRV-22,HRV-41 and HRV-50; assay type: functional
Summary of the method: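 MIC measured by plaque reduction against HRV-2 first. The value is the mean of the MICs across these five serotypes.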

[3] = test system: rhinovirus B14; experiment: Tested for antirhinoviral activity against the rhinovirus serotype 14; assay type: functional, human rhinovirus type 14; conditions: Rhinovirus B
Summary of the method: (§1)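 Selected compounds were tested across a 15-serotype rhinovirus panel: the five secondary serotypes plus 10 more. An MIC was recorded for each serotype. MIC80, the concentration inhibiting 80% of serotypes tested, was also derived from this panel.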

[4] = test system: rhinovirus A2; experiment: Tested for antirhinoviral activity against the rhinovirus serotype 2; assay type: functional, human rhinovirus type 2; conditions: Rhinovirus A; summary of the method: as §1
[5] = test system: rhinovirus A21; experiment: Tested for antirhinoviral activity against the rhinovirus serotype 21; assay type: functional; conditions: Rhinovirus A; summary of the method: as §1
[6] = test system: rhinovirus A22; experiment: Tested for antirhinoviral activity against the rhinovirus serotype 22; assay type: functional; conditions: Rhinovirus A; summary of the method: as §1
[7] = test system: rhinovirus A25; experiment: Tested for antirhinoviral activity against the rhinovirus serotype 25; IA is inactive; assay type: functional, organism-based; summary of the method: as §1
[8] = test system: rhinovirus A30; experiment: Tested for antirhinoviral activity against the rhinovirus serotype 30; assay type: functional; conditions: Rhinovirus A; summary of the method: as §1
[9] = test system: rhinovirus A41; experiment: Tested for antirhinoviral activity against the rhinovirus serotype 41; assay type: functional; conditions: Rhinovirus A; summary of the method: as §1
[10] = test system: rhinovirus A50; experiment: Tested for antirhinoviral activity against the rhinovirus serotype 50; assay type: functional; conditions: Rhinovirus A; summary of the method: as §1
[11] = test system: rhinovirus B6; experiment: Tested for antirhinoviral activity against the rhinovirus serotype 6; assay type: functional; conditions: Rhinovirus B; summary of the method: as §1
[12] = test system: rhinovirus A67; experiment: Tested for antirhinoviral activity against the rhinovirus serotype 67; assay type: functional; conditions: Rhinovirus A; summary of the method: as §1
[13] = test system: rhinovirus B86; experiment: Tested for antirhinoviral activity against the rhinovirus serotype 86; assay type: functional; conditions: Rhinovirus B; summary of the method: as §1
[14] = test system: rhinovirus A89; experiment: Tested for antirhinoviral activity against the rhinovirus serotype 89; assay type: functional, human rhinovirus type 89; conditions: Rhinovirus A; summary of the method: as §1
[15] = test system: rhinovirus A15; experiment: Tested for antirhinoviral activity against the rhinovirus serotype 15; assay type: functional; conditions: Rhinovirus A; summary of the method: as §1
[16] = test system: Human rhinovirus 1A; experiment: Tested for antirhinoviral activity against the rhinovirus serotype 1A; assay type: functional; summary of the method: as §1
[17] = test system: rhinovirus A1B; experiment: Tested for antirhinoviral activity against the rhinovirus serotype 1B; IA is inactive; assay type: functional, organism-based; conditions: human rhinovirus type 1b; summary of the method: as §1
[18] = test system: rhinovirus A2; experiment: Antiviral activity determined by ability to inhibit the HRV-2( human rhinovirus type -2) virus by plaque reduction assay in vitro; assay type: functional; conditions: Rhinovirus A
Summary of the method: (§2)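 Plaque reduction assay against human rhinovirus type 2 (HRV-2), following an earlier reported method. The value is the MIC, the minimum inhibitory concentration.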

[19] = test system: human rhinovirus (15-serotype panel); experiment: Antirhinovirus activity was determined by the ability to inhibit the growth of 80% of a panel of 15 human rhinovirus serotypes
[20] = Partition coefficient (logP); assay type: physicochemical; conditions: octanol/water
[21] = test system: rhinovirus A2; experiment: Antirhinovirus activity was determined by the ability to inhibit the HRV-2 (human rhinovirus type -2) virus by plaque reduction assay in vitro; assay type: functional; conditions: Rhinovirus A; summary of the method: as §2
[22] = test system: rhinovirus A25; experiment: Tested for antirhinoviral activity against the rhinovirus serotype 25; assay type: functional; conditions: Rhinovirus A; summary of the method: as §1
[23] = test system: rhinovirus A1B; experiment: Tested for antirhinoviral activity against the rhinovirus serotype 1B; assay type: functional, human rhinovirus type 1b; conditions: Rhinovirus A; summary of the method: as §1
[24] = test system: rhinovirus A2; experiment: Antirhinovirus activity was determined by the ability to inhibit the HRV-2( human rhinovirus type -2) virus by plaque reduction assay in vitro; IA is inactive; assay type: functional, organism-based; summary of the method: as §2

Row | MIC [2] | MIC [3] | MIC [4] | MIC [5] | MIC [6] | MIC [8] | MIC [9] | MIC [10] | MIC [11] | MIC [12] | MIC [13] | MIC [14] | MIC [15] | MIC [16] | MIC [18] | MIC80 [19] | logP [20] | MIC [22] | MIC [23] | Compound | MTL [1] | also measured
1 | 5.2 µM (≈ 1.63 µg/mL) | 0.7 µM (≈ 0.22 µg/mL) | 1.1 µM (≈ 0.346 µg/mL) | 1.2 µM (≈ 0.377 µg/mL) | 0.9 µM (≈ 0.283 µg/mL) | 0.3 µM (≈ 0.0943 µg/mL) | 15 µM (≈ 4.72 µg/mL) | 1.5 µM (≈ 0.472 µg/mL) | 0.06 µM (≈ 0.0189 µg/mL) | 2.4 µM (≈ 0.755 µg/mL) | 0.2 µM (≈ 0.0629 µg/mL) | 0.4 µM (≈ 0.126 µg/mL) | 1.5 µM (≈ 0.472 µg/mL) | 7 µM (≈ 2.2 µg/mL) | 1.1 µM (≈ 0.346 µg/mL) | 7 µM (≈ 2.2 µg/mL) |  |  |  | Cc1cc(CCCCCOc2ccc(C3=NCCO3)cc2)on1 | 9.9 µM | MIC [7]: inactive; MIC [17]: inactive
2 |  |  |  |  |  |  |  |  |  |  |  |  |  |  | 7.1 µM (≈ 2.45 µg/mL) |  |  |  |  | Cc1cc(CCCCCOc2ccc(C3=NCCO3)cc2CO)on1 | 9 µM | 
3 | > 2.3 µM |  |  |  |  |  |  |  |  |  |  |  |  |  | 1.4 µM (≈ 0.479 µg/mL) |  |  |  |  | Cc1cc(CCCCCOc2ccc(C3=NCCO3)cc2C=O)on1 | 2.3 µM | 
4 | 1.4 µM (≈ 0.46 µg/mL) | 0.6 µM (≈ 0.197 µg/mL) | 0.09 µM (≈ 0.0296 µg/mL) | 0.06 µM (≈ 0.0197 µg/mL) | 0.2 µM (≈ 0.0657 µg/mL) | 0.05 µM (≈ 0.0164 µg/mL) | 4.3 µM (≈ 1.41 µg/mL) | 0.3 µM (≈ 0.0985 µg/mL) | 0.6 µM (≈ 0.197 µg/mL) | 0.2 µM (≈ 0.0657 µg/mL) | 0.6 µM (≈ 0.197 µg/mL) | 0.06 µM (≈ 0.0197 µg/mL) | 0.2 µM (≈ 0.0657 µg/mL) | 2 µM (≈ 0.657 µg/mL) |  | 0.6 µM (≈ 0.197 µg/mL) | 4.4 | 6.7 µM (≈ 2.2 µg/mL) | 0.3 µM (≈ 0.0985 µg/mL) | Cc1cc(CCCCCOc2ccc(C3=NCCO3)cc2C)on1 | 19 µM | MIC [21]: 0.1 µM (≈ 0.0328 µg/mL)
5 | 1 µM (≈ 0.364 µg/mL) | 2 µM (≈ 0.729 µg/mL) | 0.05 µM (≈ 0.0182 µg/mL) | 0.05 µM (≈ 0.0182 µg/mL) | 0.05 µM (≈ 0.0182 µg/mL) | 0.09 µM (≈ 0.0328 µg/mL) | 2 µM (≈ 0.729 µg/mL) | 2 µM (≈ 0.729 µg/mL) | 0.3 µM (≈ 0.109 µg/mL) | 0.2 µM (≈ 0.0729 µg/mL) | 1.7 µM (≈ 0.619 µg/mL) | 0.02 µM (≈ 0.00729 µg/mL) | 0.2 µM (≈ 0.0729 µg/mL) | 0.8 µM (≈ 0.292 µg/mL) | 0.06 µM (≈ 0.0219 µg/mL) | 2 µM (≈ 0.729 µg/mL) | 4.59 | 0.9 µM (≈ 0.328 µg/mL) | 0.08 µM (≈ 0.0292 µg/mL) | Cc1cc(CCCCCOc2ccc(C3=NCCO3)cc2C(F)F)on1 | 17 µM | 
6 | 6.5 µM (≈ 2.27 µg/mL) |  |  |  |  |  |  |  |  |  |  |  |  |  | 0.4 µM (≈ 0.14 µg/mL) | 7 µM (≈ 2.44 µg/mL) |  |  |  | Cc1cc(CCCCCOc2ccc(C3=NCCO3)c(Cl)c2)on1 | 25 µM | 
7 | 7 µM (≈ 2.31 µg/mL) |  |  |  |  |  |  |  |  |  |  |  |  |  | 0.91 µM (≈ 0.3 µg/mL) |  | 2.83 |  |  | Cc1cc(CCCCCOc2ccc(C3=NCCO3)cc2N)on1 | 19 µM | 
8 | 1.4 µM (≈ 0.508 µg/mL) |  |  |  |  |  |  |  |  |  |  |  |  |  | 0.06 µM (≈ 0.0218 µg/mL) | 1.2 µM (≈ 0.435 µg/mL) |  |  |  | Cc1cc(CCCCCCOc2ccc(C3=NCCO3)cc2Cl)on1 | 8.5 µM | 
9 | > 17 µM |  |  |  |  |  |  |  |  |  |  |  |  |  | 0.2 µM (≈ 0.0715 µg/mL) |  |  |  |  | Cc1cc(CCCCCOc2ccc(C3=NCCO3)cc2N(C)C)on1 | 17 µM | 
10 | 0.8 µM (≈ 0.272 µg/mL) | 1.7 µM (≈ 0.579 µg/mL) | 0.2 µM (≈ 0.0681 µg/mL) | 0.09 µM (≈ 0.0306 µg/mL) | 0.5 µM (≈ 0.17 µg/mL) | 0.1 µM (≈ 0.034 µg/mL) | 1.3 µM (≈ 0.443 µg/mL) | 1.2 µM (≈ 0.409 µg/mL) | 2.4 µM (≈ 0.817 µg/mL) | 0.4 µM (≈ 0.136 µg/mL) | 1.6 µM (≈ 0.545 µg/mL) | 0.1 µM (≈ 0.034 µg/mL) | 0.7 µM (≈ 0.238 µg/mL) | 1.2 µM (≈ 0.409 µg/mL) | 0.2 µM (≈ 0.0681 µg/mL) | 1.6 µM (≈ 0.545 µg/mL) | 4.65 | 1.7 µM (≈ 0.579 µg/mL) | 0.3 µM (≈ 0.102 µg/mL) | C=Cc1cc(C2=NCCO2)ccc1OCCCCCc1cc(C)no1 | 18 µM | 
11 | 0.4 µM (≈ 0.153 µg/mL) | 3 µM (≈ 1.15 µg/mL) | 0.03 µM (≈ 0.0115 µg/mL) | 0.03 µM (≈ 0.0115 µg/mL) | 0.07 µM (≈ 0.0268 µg/mL) | 0.3 µM (≈ 0.115 µg/mL) | 0.2 µM (≈ 0.0765 µg/mL) | 1.1 µM (≈ 0.421 µg/mL) | 1.8 µM (≈ 0.688 µg/mL) | 0.2 µM (≈ 0.0765 µg/mL) | 0.03 µM (≈ 0.0115 µg/mL) | 0.2 µM (≈ 0.0765 µg/mL) | 0.2 µM (≈ 0.0765 µg/mL) | 0.4 µM (≈ 0.153 µg/mL) | 0.03 µM (≈ 0.0115 µg/mL) | 1.1 µM (≈ 0.421 µg/mL) | 4.38 | 0.2 µM (≈ 0.0765 µg/mL) | 0.04 µM (≈ 0.0153 µg/mL) | Cc1cc(CCCCCOc2ccc(C3=NCCO3)cc2C(F)(F)F)on1 | 3.4 µM | 
12 |  |  |  |  |  |  |  |  |  |  |  |  |  |  |  |  |  |  |  | Cc1cc(CCCCCOc2ccc(C3=NCCO3)cc2C(C)(C)C)on1 | 8.4 µM | MIC [24]: inactive
13 |  |  |  |  |  |  |  |  |  |  |  |  |  |  |  |  |  |  |  | Cc1cc(CCCCCOc2ccc(C3=NCCO3)cc2C(=O)O)on1 |  | MIC [24]: inactive
